The term IC50 denotes the concentration at which inhibition is half-maximal. Lower therefore signals greater potency in that assay.

“And” between values parts separate entries of the source, which are not always exact repeats. Equal entries are not always repeated.

Consider 13 compounds from PMC7125423 (Archives of Pharmacal Research, 2020).

One data set concerns neuraminidase. In kind it is cell-based, influenza virus A/Font Monmouth/47(H1N1, FM1).
The subject of the next data set is MDCK cells. The data set is described as follows: Cell viability assay. In kind it is cell-based, canine. Particulars: 24 h, MTT. The gist of the method: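 Confluent MDCK cells (grown in DMEM with 10% FBS, penicillin and streptomycin, 5% CO2) were exposed to graded concentrations of test compound for 24 h. Viability was measured by MTT. The maximum non-toxic dose was taken from this assay and then used in the infection assays.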

For a further data set, the system named is IAV nucleoprotein (NP). In words: Indirect immunofluorescence of viral NP in H1N1-infected MDCK cells. In kind it is cell-based, influenza virus A/Font Monmouth/47(H1N1, FM1). Particulars: at MNTD, 8 h after infection, compared to virus group. The gist of the method:
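Confluent MDCK monolayers were infected with 100 μL of 100 TCID50 H1N1 for 2 h at 37 °C. Inoculum was removed and test compound was added at its maximum non-toxic dose in DMEM. At 8 h post-infection, cells were fixed in ice-cold acetone/methanol (40:60) for 15 min. Staining used mouse anti-NP monoclonal antibody (1:100 in PBS, 1 h), then Alexa Fluor 488 anti-mouse IgG (1:100, 1 h), with DAPI for nuclei; imaged by fluorescence microscopy.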

The subject of data set [1] is influenza virus A/Font Monmouth/47(H1N1, FM1). The class given is cell-based.
The target in data set [2] is influenza H1N1 virus neuraminidase (Influenza A virus, UniProt P03468). The data set is described as follows: Neuraminidase inhibition screening assay. In kind it is biochemical.
Chain of influenza H1N1 virus neuraminidase (P03468 whole entry): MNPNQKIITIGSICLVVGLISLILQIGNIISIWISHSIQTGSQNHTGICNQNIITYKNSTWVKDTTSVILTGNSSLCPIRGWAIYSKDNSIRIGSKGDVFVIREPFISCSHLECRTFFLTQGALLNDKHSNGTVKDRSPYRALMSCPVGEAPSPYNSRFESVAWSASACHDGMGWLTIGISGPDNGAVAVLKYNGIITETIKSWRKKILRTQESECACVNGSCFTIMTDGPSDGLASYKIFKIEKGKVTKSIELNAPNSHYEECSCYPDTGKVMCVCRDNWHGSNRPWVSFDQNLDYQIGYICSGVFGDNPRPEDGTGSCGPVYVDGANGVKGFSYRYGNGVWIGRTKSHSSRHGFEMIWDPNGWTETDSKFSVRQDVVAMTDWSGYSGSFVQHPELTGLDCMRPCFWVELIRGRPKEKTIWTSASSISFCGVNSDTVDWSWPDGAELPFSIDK
Data set [3] deals with influenza A/Font Monmouth/47(H1N1, FM1) virus. On the set-up: species or system NIH mice. Particulars: mouse, in vivo.
The next data set relates to IFN-γ. In words: Cytokine in lung homogenate of IAV-infected mice. The note with it: day 5 after infection; different doses (100, 50, 25 mg/kg/day). The class given is in vivo. The gist of the method: (§1)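 Female SPF NIH mice (13–15 g) were infected with mouse-adapted IAV A/Font Monmouth/47 (H1N1, FM1). Controls were normal and placebo (saline, 0.5% Tween 80) groups. On day 5 post-infection, lungs were homogenised and centrifuged (4000×g, 15 min, 4 °C), and supernatants were stored at −80 °C. Cytokines were measured by anti-mouse ELISA kits; n = 10; mean ± SD of 3 separate experiments.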

Data set [4] concerns influenza A/Font Monmouth/47(H1N1, FM1) virus. The data set is described as follows: Survival experiments in IAV-infected mice. The class given is in vivo, NIH mice. Particulars: 100, 50 and 25 mg/kg/day, pre-infection and post-infection, oral gavage, 2 LD50, vs placebo.
In the next data set the test system is IL-6. The data set is described as follows: Cytokine in lung homogenate of IAV-infected mice. The class given is in vivo. Particulars: day 5 after infection; different doses (100, 50, 25 mg/kg/day). The gist of the method: as §1
A further data set relates to TNF-α. In words: Cytokine in lung homogenate of IAV-infected mice. The class given is in vivo. The note with it: day 5 after infection; different doses, except 25 mg/kg/day. The method in brief:
as §1

Data set [5] is described as follows: Dose safety of curcumin in mice. The class given is in vivo. Particulars: 100 mg/kg/day.
The mark [6] stands for this setting: IC50, NA activity inhibition assay.

Consider `O=C(/C=C/c1ccc(O)cc1)CC(=O)/C=C/c1ccc(O)cc1` [Bisdemethoxycurcumin], for which, in the data set with neuraminidase, the “decrease of NA activity” value is 2.45 fold and the “neuraminidase activity in cell supernatant” value (shortened to “neuraminidase activity”) is 0.40 ± 0.01 mU/mL. The “MNTD (maximum non-toxic dose)” value in the data set on MDCK cells was 20 µM. For the same compound, the “viral NP localisation (immunofluorescence)” value (shortened to “viral NP localisation”) with IAV nucleoprotein (NP) is recorded as “a strong green fluorescent signal was observed in the cytoplasm”. Further, in [1], the “decrease of mRNA expression level of M gene” value (shortened to “decrease … of M gene”) was “about 2.13 fold” and the “mRNA expression level of M gene” value is 0.47 ± 0.11 µM. The midpoint of inhibition in [2] (setting [6]), the IC50, lay at 70.1 µM.

Consider `COc1cc(/C=C/C(=O)CC(=O)/C=C/c2ccc(O)c(OC)c2)ccc1O` [Curcumin-d6], for which the IC50 in data set [2] (NA activity inhibition assay) was determined as 18800 µM.

For the compound `[2H]C([2H])([2H])Oc1cc(/C=C/C(=O)CC(=O)/C=C/c2ccc(O)c(OC([2H])([2H])[2H])c2)ccc1O` [Curcumin-d6], the “pIC50 (expt.)” value in [2] (converted from IC50) is given as 1.73.

As for `COc1cc(/C=C/C(=O)CC(=O)/C=C/c2ccc(O)c(OC)c2)ccc1O` [Curcumin], in the data set on neuraminidase, the “decrease of NA activity” value was “about 2.04 fold” and the “neuraminidase activity” value stood at 0.48 ± 0.03 mU/mL. For the same compound, in data set [3], the Lung index inhibition is 22.42% and 23.6% and 35.75^** %; the “Lung pathological change degree” value was 1.10 ± 0.39 and 0.92 ± 0.47 and 1.02 ± 0.55. Besides, the “IFN-γ level in lung homogenate” value in the data set with IFN-γ is on record as “significantly attenuated the increases”. Also, in the data set on MDCK cells, the “MNTD (maximum non-toxic dose)” value amounted to 25 µM. The “viral NP localisation” value in the data set with IAV nucleoprotein (NP) is “less NP was observed in the cytoplasm”. Besides, in data set [1], the “decrease … of M gene” value is “about 5.26 fold” and the “mRNA expression level of M gene” value worked out at 0.19 ± 0.03 µM. Moreover, in data set [4], the average survival time entry was “prolonged the average survival time” and the death protection rate entry was “promote the death protection rate significantly”. The “IL-6 level in lung homogenate” value in the data set on IL-6 was “significantly attenuated the increases”. Also, the “TNF-α level in lung homogenate” value in the data set on TNF-α was “significantly attenuated the increases”. In data set [2] (setting [6]), this compound showed an IC50 of 450 µM. Further, the “weight and clinical symptoms (dose safety)” value in data set [5] was “remained stable in weight and showed no significant clinical symptoms”.

With `COc1cc(/C=C/C(O)=C/C(=O)/C=C/c2ccc(O)cc2)ccc1O` [Demethoxycurcumin], the IC50 in [2] (setting [6]) came to 200 µM.

As to `COc1cc(/C=C/C(=O)CC(=O)CCc2ccc(O)c(OC)c2)ccc1O` [Dihydrocurcumin], in the data set with neuraminidase, the “decrease of NA activity” value was approximately 1.81 fold and the “neuraminidase activity” value is 0.54 ± 0.02 mU/mL. In the data set with MDCK cells, the “MNTD (maximum non-toxic dose)” value turned out to be 20 µM. In addition, in the data set on IAV nucleoprotein (NP), the “viral NP localisation” value was “a strong green fluorescent signal was observed in the cytoplasm”. For the same compound, in data set [1], the “decrease … of M gene” value is recorded as approximately 1.20 fold and the “mRNA expression level of M gene” value stood at 0.83 ± 0.09 µM. Besides, in data set [2] (NA activity inhibition assay), the IC50 is 219 µM. Moreover, in data set [2] (converted from IC50), the “pIC50 (expt.)” value amounted to 3.66.

Regarding `COc1ccc(/C=C/C(=O)/C=C(O)/C=C/c2ccc(OC)c(OC)c2)cc1OC` [Dimethylcurcumin], the midpoint of inhibition in data set [2] (setting [6]), the IC50, lay at 1610 µM.

On to `COc1cc(CCC(=O)CC(O)CCc2ccc(O)c(OC)c2)ccc1O` (centres unmarked) [Hexahydrocurcumin], for which the IC50 in [2] (setting [6]) was 33700 µM; in data set [2] (pIC50 (expt.), converted from IC50), 33900 µM.

`COc1cc(CCC(O)CC(O)CCc2ccc(O)c(OC)c2)ccc1O` (centres unmarked) [Octahydrocurcumin]: the IC50 in [2] (setting [6]) was 1530 µM.

For `CCC(CC)O[C@@H]1C=C(C(=O)O)C[C@H](N)[C@H]1NC(C)=O` [Oseltamivir carboxylate, reference compound], the “decrease … of M gene” value in [1] was “about 11.11 fold”.

As for `NC(=O)c1ncn([C@@H]2O[C@H](CO)[C@@H](O)[C@H]2O)n1` [Ribavirin, reference compound], in data set [3], the Lung index is on record as 0.94 ± 0.29, the Lung index inhibition came out at 43% and the “Lung pathological change degree” value amounted to 0.87 ± 0.52.

`COc1cc(CCC(=O)CC(=O)CCc2ccc(O)c(OC)c2)ccc1O` [Tetrahydrocurcumin] displayed an IC50 in data set [2] (setting [6]) of 203 µM.

Take Tetramethylcurcumin: in the data set on neuraminidase, the “decrease of NA activity” value is 2.65 fold and the “neuraminidase activity” value amounted to 0.37 ± 0.06 mU/mL. In the data set with MDCK cells, the “MNTD (maximum non-toxic dose)” value is 15 µM. The “viral NP localisation” value with IAV nucleoprotein (NP) is “less NP was observed in the cytoplasm”. In [1], the “decrease … of M gene” value is on record as “about 3.85 fold” and the “mRNA expression level of M gene” value was found to be 0.26 ± 0.07 µM. Also, half-maximal inhibition in [2] (NA activity inhibition assay) (IC50) was put at 226 µM. For the same compound, the “pIC50 (expt.)” value in [2] (converted from IC50) was found to be 3.65.
